Experiment [1] deals with K562 cell line. Kind of experiment: CCK-8 antiproliferative assay, K562. It is filed as cell-based. Conditions: for inhibition at 0.1 µM / inhibition at 1 µM / IC50: Homo sapiens, K562, 72 h; for inhibition at 0.1 µM / inhibition at 1 µM: read-out: Inhibition rate (%); for IC50: read-out: IC50 (µM) K562; for fold decrease in antiproliferative activities of K562 cell lines: relative to 12d. The essentials:
(§1)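 Cells were grown in RPMI-1640 with 10% FBS at 37 °C in 5% CO2. About 3.5 × 10^3 cells/well were seeded, grown 24 h, then given test compound at several concentrations for 72 h in triplicate wells. CCK-8 was added for 2–3 h and OD read at 450 nm to give inhibition rate or IC50. K562 screen: mean of ≥2 independent experiments. Five-line panel: mean ± SD of three.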

Experiment [2] deals with normal cell line HFL-1. Description: CCK-8 assay, normal cell line HFL-1. The note with it: Homo sapiens, HFL1, 72 h, read-out: IC50 (µM) HFL-1. It is filed as cell-based. The essentials: as §1
The test system of experiment [3] is Hela. Description: CCK-8 antiproliferative assay, Hela. It is filed as cell-based. The note with it: Homo sapiens, HeLa, 72 h, read-out: IC50 (µM) Hela. In short, it runs like this:
as §1

Experiment [4] deals with A549. Description: CCK-8 antiproliferative assay, A549. The format is cell-based. Conditions: Homo sapiens, A549, 72 h, read-out: IC50 (µM) A549. In short, it runs like this: as §1
Experiment [5] has as its system H22. Description: CCK-8 antiproliferative assay, H22. The format is cell-based, mouse. Conditions: Mus musculus, H22, 72 h, read-out: IC50 (µM) H22. In short, it runs like this: as §1

Regarding `COc1ccc(CC2Cc3cc(OC)c(OC)c(OC)c3C2)cc1` (centres unmarked) [Compound 12a, 4,5,6-trimethoxy-2–(4-methoxybenzyl)-2,3-dihydro-1H-indene], in experiment [1], the inhibition at 0.1 µM was 5.71% and the inhibition at 1 µM worked out at 72.4%.
In the same order, the values of `COc1ccc(CC2Cc3cc(OC)c(OC)c(OC)c3C2)cc1OC` (centres unmarked) [Compound 12b, 2–(3,4-dimethoxybenzyl)-4,5,6-trimethoxy-2,3-dihydro-1H-indene] are 5.8% and 15.2%.
In the same order, the values of `COc1cc(CC2Cc3cc(OC)c(OC)c(OC)c3C2)cc(OC)c1OC` (centres unmarked) [Compound 12c, 4,5,6-trimethoxy-2–(3,4,5-trimethoxybenzyl)-2,3-dihydro-1H-indene] are 6.96% and 9.48%.
Take `COc1ccc(CC2Cc3cc(OC)c(OC)c(OC)c3C2)cc1F` (centres unmarked) [Compound 12e, 2–(3-fluoro-4-methoxybenzyl)-4,5,6-trimethoxy-2,3-dihydro-1H-indene]: in experiment [1], the inhibition at 0.1 µM was 10.2% and the inhibition at 1 µM is 67%.
In the same order, the values of `COc1cc2c(c(OC)c1OC)CC(Cc1ccc(C)c(F)c1)C2` (centres unmarked) [Compound 12f, 2–(3-fluoro-4-methylbenzyl)-4,5,6-trimethoxy-2,3-dihydro-1H-indene] are 6.65% and 72%.
On to `COc1cc2c(c(OC)c1OC)CC(Cc1ccc(F)c(F)c1)C2` (centres unmarked) [Compound 12g, 2–(3,4-difluorobenzyl)-4,5,6-trimethoxy-2,3-dihydro-1H-indene], for which, in experiment [1], the inhibition at 0.1 µM was found to be 4.71% and the inhibition at 1 µM was 7.74%.
In the same order, the values of `COc1cc2c(c(OC)c1OC)CC(Cc1ccc(N)c(C)c1)C2` (centres unmarked) [Compound 12h, 2-methyl-4-((4,5,6-trimethoxy-2,3-dihydro-1H-inden-2-yl)methyl)aniline] are 2.25% and 79.8%.
In the same order, the values of `COc1cc2c(c(OC)c1OC)CC(Cc1ccc(C)c(C)c1)C2` (centres unmarked) [Compound 12i, 2–(3,4-dimethylbenzyl)-4,5,6-trimethoxy-2,3-dihydro-1H-indene] are 3% and 66%.
As for `COc1ccc(CC2Cc3cc(OC)c(OC)c(OC)c3C2)cc1N` (centres unmarked) [Compound 12j, 2-methoxy-5-((4,5,6-trimethoxy-2,3-dihydro-1H-inden-2-yl)methyl)aniline], the IC50 in experiment [2] amounted to 0.59 ± 0.062 µM; in experiment [3] it was 0.136 ± 0.011 µM; in experiment [4], 0.212 ± 0.013 µM; in experiment [5], 0.093 ± 0.005 µM; in experiment [1] it was 0.068 ± 0.006 µM. In experiment [1], the inhibition at 0.1 µM is 68.7%. In experiment [1], the inhibition at 1 µM worked out at 86.6%.
In the case of `COc1ccc(CC2Cc3cc(OC)c(OC)c(OC)c3C2)cn1` (centres unmarked) [Compound 12k, 2-methoxy-5-((4,5,6-trimethoxy-2,3-dihydro-1H-inden-2-yl)methyl)pyridine], in experiment [1], the inhibition at 0.1 µM stood at 4.12% and the inhibition at 1 µM stood at 13.9%.
In the same order, the values of `COc1cc2c(c(OC)c1OC)CC(Cc1ccccc1)C2` (centres unmarked) [Compound 12l, 2-benzyl-4,5,6-trimethoxy-2,3-dihydro-1H-indene] are 1.03% and 7.29%.
For `COc1cc2c(c(OC)c1OC)CC(Cc1ccc(O)cc1)C2` (centres unmarked) [Compound 12m, 4-((4,5,6-trimethoxy-2,3-dihydro-1H-inden-2-yl)methyl)phenol], in experiment [1], the inhibition at 0.1 µM was determined as 2.9% and the inhibition at 1 µM stood at 16.4%.
In the same order, the values of `COc1cc2c(c(OC)c1OC)CC(Cc1ccc(N)cc1)C2` (centres unmarked) [Compound 12n, 4-((4,5,6-trimethoxy-2,3-dihydro-1H-inden-2-yl)methyl)aniline] are 5.81% and 78.8%.
In the same order, the values of `COc1cc2c(c(OC)c1OC)CC(Cc1ccc(N(C)C)cc1)C2` (centres unmarked) [Compound 12o, N,N-dimethyl-4-((4,5,6-trimethoxy-2,3-dihydro-1H-inden-2-yl)methyl)aniline] are 5.65% and 6.97%.
In the same order, the values of `COc1cc2c(c(OC)c1OC)CC(Cc1ccc(C(F)(F)F)cc1)C2` (centres unmarked) [Compound 12p, 4,5,6-trimethoxy-2–(4-(trifluoromethyl)benzyl)-2,3-dihydro-1H-indene] are 12.6% and 15.4%.
As for `COc1cc2c(c(OC)c1OC)CC(Cc1ccc3c(c1)CCO3)C2` (centres unmarked) [Compound 12q, 5-((4,5,6-trimethoxy-2,3-dihydro-1H-inden-2-yl)methyl)-2,3-dihydrobenzofuran], the half-inhibitory concentration (IC50) in experiment [2] came to 0.398 ± 0.023 µM; in experiment [3], 0.183 ± 0.009 µM; in experiment [4], 0.22 ± 0.015 µM; in experiment [5], 0.104 ± 0.004 µM; in experiment [1], 0.079 ± 0.009 µM. Besides, in experiment [1], the inhibition at 0.1 µM was determined as 83.6%. In addition, the inhibition at 1 µM in experiment [1] was 91.9%.
Regarding `COc1cc2c(c(OC)c1OC)CC(Cc1cccc3[nH]ccc13)C2` (centres unmarked) [Compound 12s, 4-((4,5,6-trimethoxy-2,3-dihydro-1H-inden-2-yl)methyl)-1H-indole], in experiment [1], the inhibition at 0.1 µM turned out to be 9.67% and the inhibition at 1 µM was determined as 67.1%.
Consider `COc1cc2c(c(OC)c1OC)CC(Cc1ccc3[nH]ccc3c1)C2` (centres unmarked) [Compound 12t, 5-((4,5,6-trimethoxy-2,3-dihydro-1H-inden-2-yl)methyl)-1H-indole], for which the IC50 in experiment [2] was 0.552 ± 0.075 µM; in experiment [3], 0.284 ± 0.014 µM; in experiment [4] it was 0.277 ± 0.029 µM; in experiment [5], 0.254 ± 0.02 µM; in experiment [1], 0.176 ± 0.024 µM. Further, in experiment [1], the inhibition at 0.1 µM was found to be 50.4%. The inhibition at 1 µM in experiment [1] amounted to 88.6%.
`COc1cc2c(c(OC)c1OC)CC(Cc1ccc3cc[nH]c3c1)C2` (centres unmarked) [Compound 12u, 6-((4,5,6-trimethoxy-2,3-dihydro-1H-inden-2-yl)methyl)-1H-indole]: in experiment [1], the inhibition at 0.1 µM came out at 10.8% and the inhibition at 1 µM worked out at 83.9%.
In the same order, the values of `COc1cc2c(c(OC)c1OC)CC(Cc1cccc3c1ccn3C)C2` (centres unmarked) [Compound 12v, 1-methyl-4-((4,5,6-trimethoxy-2,3-dihydro-1H-inden-2-yl)methyl)-1H-indole] are 5.02% and 28.5%.
In the same order, the values of `COc1cc2c(c(OC)c1OC)CC(Cc1ccc3c(ccn3C)c1)C2` (centres unmarked) [Compound 12w, 1-methyl-5-((4,5,6-trimethoxy-2,3-dihydro-1H-inden-2-yl)methyl)-1H-indole] are 10% and 85.8%.
In the same order, the values of `COc1cc2c(c(OC)c1OC)CC(Cc1ccc3ccn(C)c3c1)C2` (centres unmarked) [Compound 12x, 1-methyl-6-((4,5,6-trimethoxy-2,3-dihydro-1H-inden-2-yl)methyl)-1H-indole] are 12.5% and 74.9%.
Take `COc1ccc(CC2Cc3cc(OC)c(OC)cc3C2)cc1O` [Compound 15a, 5-((5,6-dimethoxy-2,3-dihydro-1H-inden-2-yl)methyl)-2-methoxyphenol]: the IC50 in experiment [2] amounted to 5 ± 0.306 µM; in experiment [3] it was 0.317 ± 0.027 µM; in experiment [4] it was 0.753 ± 0.04 µM; in experiment [5], 0.307 ± 0.015 µM; in experiment [1] it was 0.192 ± 0.013 µM. Also, the inhibition at 0.1 µM in experiment [1] was found to be 45.6%. Moreover, the inhibition at 1 µM in experiment [1] stood at 81.5%. Moreover, the “fold decrease in antiproliferative activities of K562 cell lines” value in experiment [1] is listed as “about 7 fold”.
In the case of `COc1ccc(CC2Cc3cc(O)c(OC)cc3C2)cc1O` (centres unmarked) [Compound 15b, 2–(3-hydroxy-4-methoxybenzyl)-6-methoxy-2,3-dihydro-1H-inden-5-ol], the concentration for half-maximal inhibition (IC50) was 11.3 ± 1.4 µM in experiment [2]; 3.17 ± 0.108 µM in experiment [3]; 2.01 ± 0.117 µM in experiment [4]; 0.575 ± 0.041 µM in experiment [5]; 0.425 ± 0.027 µM in experiment [1]. The inhibition at 0.1 µM in experiment [1] stood at 31.4%. In experiment [1], the inhibition at 1 µM amounted to 89.2%. Further, the “fold decrease in antiproliferative activities of K562 cell lines” value in experiment [1] is listed as around 15 fold.
In the case of `COc1ccc(CC2Cc3c(cc(OC)c(OC)c3OC)O2)cc1O` (centres unmarked) [Compound 15c, 2-methoxy-5-((4,5,6-trimethoxy-2,3-dihydrobenzofuran-2-yl)methyl)phenol], the IC50 worked out at 3.58 ± 0.548 µM in experiment [2]; 0.309 ± 0.032 µM in experiment [3]; 0.341 ± 0.064 µM in experiment [4]; 0.114 ± 0.023 µM in experiment [5]; 0.1 ± 0.007 µM in experiment [1]. For the same compound, the inhibition at 0.1 µM in experiment [1] was found to be 52.1%. For the same compound, the inhibition at 1 µM in experiment [1] is 87.5%.
For the compound `COc1ccc(CC2Cc3cc(OC)c(OC)c(OC)c3C2=O)cc1O` (centres unmarked) [Compound 15d, 2–(3-hydroxy-4-methoxybenzyl)-5,6,7-trimethoxy-2,3-dihydro-1H-inden-1-one], the half-maximal inhibitory concentration (IC50) in experiment [2] is 6.96 ± 0.843 µM; in experiment [3], 3.41 ± 0.186 µM; in experiment [4], 2.95 ± 0.154 µM; in experiment [5] it was 1.13 ± 0.058 µM; in experiment [1], 0.774 ± 0.051 µM. Besides, in experiment [1], the inhibition at 0.1 µM stood at 39%. Further, the inhibition at 1 µM in experiment [1] was determined as 63%.
